Laboratory results reported in ChEMBL document CHEMBL2380272, “Biological evaluation of bisbenzaldehydes against four Mycobacterium species” (Eur J Med Chem, 2013).
≈ marks a conversion by molar mass, not a printed value.

Assays:
[1] = tested on: Mycobacterium tuberculosis; test: Antimycobacterial activity against multidrug-resistant Mycobacterium tuberculosis LAM-1 clinical isolate assessed as growth inhibition after 6 days by BACTEC 460-TB method; format: functional; conditions: LAM-1, 144 h
Outline: (§1)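 BACTEC 460-TB radiometric assay measuring 14CO2 from 14C-palmitic acid. The MDR LAM-1 isolate was precultured to growth index 300, then inoculated into a fresh vial with compound dilutions made in 7H9 + 10% OADC. Final concentrations were 0.4–1.2 µM. GI was read daily. MIC90 and MIC99 came from comparison with untreated controls diluted 10- and 100-fold. A 0.1 µg/mL isoniazid culture served as the resistance control.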

[2] = tested on: Mycobacterium tuberculosis; test: Antimycobacterial activity against multidrug-resistant Mycobacterium tuberculosis LAM-1 clinical isolate assessed as growth inhibition at 1 to 1.2 uM after 6 days by BACTEC 460-TB method relative to 10 to 100 times diluted untreated control; format: functional; outline: as §1

| SMILES | MIC90 [1] [µM] | growth inhibition (GI) [2] [%] |
| --- | --- | --- |
| O=Cc1ccc(OCCCCCCCCCOc2ccc(C=O)cc2)cc1 | 0.6 (≈ 0.221 µg/mL) | – |
| O=Cc1ccc(OCCCCCCCCCCCOc2ccc(C=O)cc2)cc1 | 0.6 (≈ 0.238 µg/mL) | 99 |
| O=Cc1ccc(OCCCCCCCCCCOc2ccc(C=O)cc2)cc1 | 0.6 (≈ 0.229 µg/mL) | – |
| O=Cc1ccc(OCCCCCCCCCCCCOc2ccc(C=O)cc2)cc1 | 0.4 (≈ 0.164 µg/mL) | 99 |
